Measured values from ChEMBL document CHEMBL4321877, “Development of Novel N-hydroxypyridone Derivatives as Potential Anti-Ischemic Stroke Agents” (J Med Chem, 2020).
≈ marks a conversion by molar mass, not a printed value. Calls of active or inactive are those of the source. The calls are words filed in the database; no cut-off is given here.

Columns and labels:
SH-SY5Y [1] = test: Neuroprotective activity against oxygen-glucose deprivation-induced toxicity in human SH-SY5Y cells assessed as cell viability at 1 uM preincubated for 2 hrs followed by OGD-challenge and measured after 24 hrs by MTT assay (reference value: 54.92 +/- 2.12%); assay type: functional; conditions: read-out: Activity
SH-SY5Y [2] = test: Neuroprotective activity against oxygen-glucose deprivation-induced toxicity in human SH-SY5Y cells assessed as cell viability at 10 uM preincubated for 2 hrs followed by OGD-challenge and measured after 24 hrs by MTT assay (reference value: 54.92 +/- 2.12%); assay type: functional; conditions: read-out: Activity
SH-SY5Y [3] = test: Cytotoxicity against human SH-SY5Y cells assessed as reduction in cell viability at 10 uM measured after 24 hrs by MTT assay; assay type: cell-based
Procedure, shortened: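 SH-SY5Y cells (1:1 MEM/F12, 10% FBS) seeded 3 × 10^4 cells/well, grown 24 h, then exposed without insult for 24 h to 1.56–100 µM or to 1 and 10 µM (DMSO stock diluted in medium). MTT read at 490 nm; viability as % of untreated control.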

[4] = Permeability of the compound incubated for 10 hrs by PAMPA; assay type: ADME; conditions: read-out: permeability
[5] = Solubility of the compound in […] incubated for 24 hrs by HPLC analysis; assay type: physicochemical
[6] = Antioxidant activity assessed as trolox equivalent of AAPH radical scavenging activity measured every min for 180 mins by ORAC-FL assay; assay type: functional
SH-SY5Y [7] = test: Neuroprotective activity against oxygen-glucose deprivation-induced toxicity in human SH-SY5Y cells assessed as cell viability at 1 uM preincubated for 2 hrs followed by OGD-challenge and measured after 24 hrs by MTT assay (reference value: 54.23 +/- 4.48%); assay type: functional; conditions: read-out: Activity
SH-SY5Y [8] = test: Neuroprotective activity against oxygen-glucose deprivation-induced toxicity in human SH-SY5Y cells assessed as cell viability at 4 uM added immediately before OGD-challenge and measured after 24 hrs by MTT assay (reference value: 54.23 +/- 4.48%)
SH-SY5Y [9] = test: Neuroprotective activity against oxygen-glucose deprivation-induced toxicity in human SH-SY5Y cells assessed as cell viability at 2 uM preincubated for 2 hrs followed by OGD-challenge and measured after 24 hrs by MTT assay (reference value: 54.92 +/- 2.12%); assay type: functional; conditions: read-out: Activity
SH-SY5Y [10] = test: Neuroprotective activity against oxygen-glucose deprivation-induced toxicity in human SH-SY5Y cells assessed as cell viability at 4 uM preincubated for 2 hrs followed by OGD-challenge and measured after 24 hrs by MTT assay (reference value: 54.92 +/- 2.12%); assay type: functional; conditions: read-out: Activity
[11] = Metal chelating activity of the compound assessed as formation of ferric-compound complex at 60 uM after 15 mins using ammonium iron citrate solution by UV-vis spectrophotometric method
[12] = Metal chelating activity of the compound assessed as formation of ferric-compound complex at 60 uM after 15 mins using FeSO4 solution by UV-vis spectrophotometric method
[13] = Metal chelating activity of the compound assessed as formation of ferrous-compound complex at 60 uM after 15 mins using ammonium iron(II) sulfate solution by UV-vis spectrophotometric method
[14] = Metal chelating activity of the compound assessed as formation of ferric-compound complex at 60 uM after 15 mins using FeCl3 solution by UV-vis spectrophotometric method
[15] = Metal chelating activity of the compound assessed as formation of ferric-compound complex by measuring change in color at 60 uM after 15 mins using ammonium iron citrate solution by UV-vis spectrophotometric method
[16] = Metal chelating activity of the compound assessed as formation of ferric-compound complex by measuring change in color at 60 uM after 15 mins using FeSO4 solution by UV-vis spectrophotometric method
[17] = Metal chelating activity of the compound assessed as formation of ferric-compound complex at 60 uM after 15 mins using ammonium iron citrate solution by UV-vis spectrophotometric method
HT-22 = test: Neuroprotective activity against glutamate-induced cell death in mouse HT22 cells assessed as increase in cell viability up to 4 uM preincubated for 2 hrs followed by glutamate-challenge and measured after 24 hrs by MTT assay; assay type: functional, cell-based
Procedure, shortened: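 HT22 mouse hippocampal cells (DMEM, 10% FBS) seeded 5×10^4 cells/ml and grown 12 h. Compound added for 2 h, then 10 mM L-glutamic acid hydrochloride for 24 h. Viability by MTT at 490 nm as % of control; mean ± SD, n = 3.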

Rattus norvegicus = test: Neuroprotective activity in Sprague-Dawley rat model of middle cerebral artery occlusion-induced ischemia-reperfusion injury assessed as reduction in disease severity score at 3 mg/kg, iv measured 24 hrs post-reperfusion; assay type: functional, organism-based
Procedure, shortened: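 Male Sprague-Dawley rats anesthetized with chloral hydrate (400 mg/kg i.p.); left MCA occluded by intraluminal nylon suture for 2 h, then withdrawn. Compound in 0.9% saline given by tail vein immediately after reperfusion; body temperature held at 37.0 ± 0.5 °C. mNSS scored 24 h later; n = 15–18, mean ± SEM.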

SH-SY5Y [18] = test: Neuroprotective activity against oxygen-glucose deprivation-induced toxicity in human SH-SY5Y cells assessed as increase in cell viability preincubated for 2 hrs followed by OGD-challenge and measured after 24 hrs by MTT assay; assay type: functional, cell-based
SH-SY5Y [19] = test: Neuroprotective activity against oxygen-glucose deprivation-induced toxicity in human SH-SY5Y cells assessed as cell viability at 1 uM preincubated for 2 hrs followed by OGD-challenge and measured after 24 hrs by MTT assay (reference value: 49.91%); assay type: functional; conditions: read-out: Activity
SH-SY5Y [20] = test: Neuroprotective activity against oxygen-glucose deprivation-induced toxicity in human SH-SY5Y cells assessed as cell viability at 10 uM preincubated for 2 hrs followed by OGD-challenge and measured after 24 hrs by MTT assay (reference value: 49.91%); assay type: functional; conditions: read-out: Activity

Row | SMILES | viability at 1 µM (SH-SY5Y [1]) [%] | viability at 10 µM (SH-SY5Y [2]) [%] | further results
1 | Cc1cc(Cc2ccccc2)n(O)c(=O)c1 | 46.5 | 76.8 | –
2 | Cc1cc(C)n(O)c(=O)c1 [METIPIROX] | 55.8 | 18.3 | –
3 | Cc1cc(CC(C)C)n(O)c(=O)c1 | 47.7 | 73.3 | –
4 | Cc1cc(C2CCCCC2)n(O)c(=O)c1 [CICLOPIROX] | 70.1 | 69.8 | Activity (SH-SY5Y [3]): Toxic; Papp at 10 h [4]: 8.17 ×10⁻⁶ cm/s; solubility at 24 h [5]: 1430 µg/mL (≈ 6.9 mM)
5 | O=c1c2ccccc2cc(C2CCCCC2)n1O | 78.5 | 61.6 | Activity [6]: inactive; Papp at 10 h [4]: 4.43 ×10⁻⁶ cm/s
6 | Cc1cc(C2CCCCC2)n(O)c(=O)c1C=O | 54.8 | 56.5 | –
7 | Cc1cc(C2CCC2)n(O)c(=O)c1 | 46 | 71.2 | –
8 | CCCCCCCNCc1c(C)cc(C2CCCCC2)n(O)c1=O | – | – | viability at 1 µM (SH-SY5Y [7]): 60%; viability at 4 µM (SH-SY5Y [8]): 87.2%
9 | Cc1cc(C2CCCCC2)n(O)c(=O)c1Cl | 63.4 | 57.1 | –
10 | Cc1cc(C2CCCCC2)n(OCC(=O)O)c(=O)c1 | 56 | 55.9 | –
11 | Cc1cc([C@H]2C[C@H]3CC[C@@H]2C3)n(O)c(=O)c1 | 70.6 | 64.5 | Activity (SH-SY5Y [3]): Toxic; viability at 2 µM (SH-SY5Y [9]): > 80%; viability at 4 µM (SH-SY5Y [10]): > 80%; Activity (umolequiv/umol) [6]: 1.13; Papp at 10 h [4]: 7.5 ×10⁻⁶ cm/s; solubility at 24 h [5]: 1220 µg/mL (≈ 5.56 mM); Activity [11]: Active; Activity [12]: Active; Activity [13]: Active; Activity [14]: Active; Activity [15]: Active; Activity [16]: Active; Activity [17]: Active
12 | Cc1cc(C2CCCCCC2)n(O)c(=O)c1 | 71 | 38.4 | Activity (SH-SY5Y [3]): Toxic; viability at 2 µM (SH-SY5Y [9]): > 80%; Activity [6]: inactive; Papp at 10 h [4]: 4.42 ×10⁻⁶ cm/s
13 | Cc1cc(C2CCCCC2)n(O)c(=O)c1I | 76.3 | 55.1 | viability at 2 µM (SH-SY5Y [9]): > 80%; Activity (umolequiv/umol) [6]: 0.2; Papp at 10 h [4]: 7.65 ×10⁻⁶ cm/s
14 | Cc1cc(C2CC2)n(O)c(=O)c1 | 58.8 | 62.8 | –
15 | Cc1cc(C2CCCC2)n(O)c(=O)c1 | 52.4 | 70.7 | –
16 | Cc1cc(C2CCCCC2)n(O)c(=O)c1 | – | – | Activity (umolequiv/umol) [6]: 0.52; Activity (HT-22): Active; Activity [11]: Active; Activity [12]: Active; Activity [13]: Active; Activity [14]: Active; Activity [15]: Active; Activity [16]: Active; Activity (Rattus norvegicus): Active; Activity [17]: Active

Row | SMILES | viability at 1 µM (SH-SY5Y [1]) [%] | viability at 10 µM (SH-SY5Y [2]) [%] | further results
17 | COC(=O)COn1c(C2CCCCC2)cc(C)cc1=O | 49.9 | 56.4 | –
18 | CCCCCCCc1cc(C)cc(=O)n1O | 71.7 | 58.5 | Activity (SH-SY5Y [18]): inactive
19 | Cc1cc(C2CCCCC2)n(O)c(=O)c1CNC1CCCC1 | 67 | 61.9 | Activity (SH-SY5Y [3]): Toxic; Activity [6]: inactive; Papp at 10 h [4]: 3.89 ×10⁻⁶ cm/s
20 | CCCCCCCCCc1cc(C)cc(=O)n1O | 53 | 42.5 | –
21 | CNCc1c(C)cc(C2CCCCC2)n(O)c1=O | 60.9 | 67.5 | –
22 | Cc1cc(C2CCCCC2)n(O)c(=O)c1Br | 62.9 | 59.9 | –
23 | CCOn1c(C2CCCCC2)cc(C)cc1=O | – | – | viability at 1 µM (SH-SY5Y [19]): 46.3%; viability at 10 µM (SH-SY5Y [20]): 43.9%; Activity [11]: inactive; Activity [12]: inactive
24 | Cc1cc(=O)n(O)c(C2CCCCC2)c1Br | 81 | 63.2 | Activity [6]: inactive; Papp at 10 h [4]: 3.97 ×10⁻⁶ cm/s
25 | Cc1cc(C2CCCCC2)n(O)c(=O)c1CNC(C)C | 61 | 65.2 | –
26 | O=c1cccc(C2CCCCC2)n1O | 51.8 | 76.6 | –
27 | CCc1cc(C2CCCCC2)n(O)c(=O)c1 | 69.8 | 67.3 | Activity [6]: inactive; Papp at 10 h [4]: 4.53 ×10⁻⁶ cm/s
28 | Cc1cc(C2CCCCC2)n(O)c(=O)c1CNc1ccccc1 | 56.8 | 75.5 | –
29 | CCCNCc1c(C)cc(C2CCCCC2)n(O)c1=O | 61 | 68 | –
30 | C#CCNCc1c(C)cc(C2CCCCC2)n(O)c1=O | 63.6 | 61.6 | –
31 | CCCCCc1cc(C)cc(=O)n1O | 63.5 | 62 | –
32 | CCCc1cc(C)cc(=O)n1O | 47 | 64 | –
